These results are taken from ChEMBL document CHEMBL1146755, “Potent nonpeptide vasopressin receptor antagonists based on oxazino- and thiazinobenzodiazepine templates” (Bioorg Med Chem Lett, 2004).

What is called Ki is a measure of affinity in units of concentration, obtained from inhibition or displacement. For orientation: inhibition means the drop in the measured response relative to a control, in per cent.

Molecules are shown by their SMILES.

In assay [1] the target is T1, Vasopressin V1a receptor (Homo sapiens, UniProt P37288). In words: Inhibition of [3H]AVP binding to recombinant human vasopressin V1a receptor. The method in brief:
(§1)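 Competition binding on membranes from HEK-293 cells transfected with recombinant human V1a or V2 receptor; Ki values reported in nM.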
Target sequence in this assay (P37288 whole entry): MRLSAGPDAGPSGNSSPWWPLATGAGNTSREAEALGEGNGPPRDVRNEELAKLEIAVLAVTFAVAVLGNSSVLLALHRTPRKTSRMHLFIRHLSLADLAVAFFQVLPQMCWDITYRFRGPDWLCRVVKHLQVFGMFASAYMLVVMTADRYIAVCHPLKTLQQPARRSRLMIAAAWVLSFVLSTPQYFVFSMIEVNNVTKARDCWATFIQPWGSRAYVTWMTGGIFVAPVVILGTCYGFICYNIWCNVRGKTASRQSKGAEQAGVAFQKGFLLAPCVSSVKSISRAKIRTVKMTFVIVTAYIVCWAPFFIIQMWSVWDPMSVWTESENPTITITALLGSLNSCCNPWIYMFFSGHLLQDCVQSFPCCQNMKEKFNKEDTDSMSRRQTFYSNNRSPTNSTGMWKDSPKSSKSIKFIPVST

Assay [2] addresses T2, Vasopressin V2 receptor (Homo sapiens, UniProt P30518). In words: Inhibition of [3H]AVP binding to recombinant human vasopressin V2 receptor. An outline of the steps:
as §1

In assay [3] the target is T2, Vasopressin V2 receptor. In words: Inhibition of 1 nM AVP-induced cAMP accumulation in cells expressing human vasopressin V2 receptor. The format is functional. The method in brief:
(§2)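 HEK-293 cells expressing human receptor stimulated with 1 nM AVP; antagonism read as change in intracellular Ca2+ (V1a) or cAMP accumulation (V2).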

Assay [4] addresses T1, Vasopressin V1a receptor. Kind of assay: Inhibition of 1 nM AVP-induced calcium mobilisation in cells expressing human vasopressin V1a receptor. The method in brief:
as §2
For orientation: A change in cytosolic calcium serves as a functional read-out for many receptors and channels.
Target sequence in this assay (P37288 whole entry): as above

Assay [5] concerns the target T1, Vasopressin V1a receptor. In words: Inhibition of [3H]AVP binding to recombinant human vasopressin V1a receptor at 100 nM.
Target sequence in this assay (P37288 whole entry, looked up): as the sequence (P37288 whole entry) above
The target in assay [6] is T1, Vasopressin V1a receptor. In words: Inhibition of [3H]AVP binding to recombinant human vasopressin V1a receptor at 1000 nM.
Target sequence in this assay (P37288 whole entry, looked up): as the sequence (P37288 whole entry) above

T2 sequence (P30518 whole entry): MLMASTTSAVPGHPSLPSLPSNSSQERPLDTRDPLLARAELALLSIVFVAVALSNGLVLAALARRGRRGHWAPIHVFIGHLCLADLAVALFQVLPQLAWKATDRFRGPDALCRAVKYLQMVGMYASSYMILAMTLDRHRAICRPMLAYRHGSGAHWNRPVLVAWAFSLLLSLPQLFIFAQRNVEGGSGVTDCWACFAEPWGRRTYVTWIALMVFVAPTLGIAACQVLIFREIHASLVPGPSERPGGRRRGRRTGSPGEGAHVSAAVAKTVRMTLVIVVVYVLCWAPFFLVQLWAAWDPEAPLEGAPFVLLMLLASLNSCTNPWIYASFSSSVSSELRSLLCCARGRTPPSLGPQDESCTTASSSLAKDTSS

For the compound `O=C(Nc1ccc(C(=O)N2CC3CS(=O)(=O)CCN3Cc3ccccc32)cc1)c1ccccc1-c1ccccc1` (centres undefined), the Ki result at Vasopressin V1a receptor [1] was “Not Active”; on Vasopressin V2 receptor [2], 0.065 µM; at Vasopressin V2 receptor [3], 0.04 µM; at Vasopressin V1a receptor [4], 1.4 µM.

Turning to `O=C(Nc1ccc(C(=O)N2C[C@H]3COCCN3Cc3ccccc32)c(Cl)c1)c1ccccc1-c1ccccc1`, the Ki on Vasopressin V1a receptor [1] is 0.024 µM; at Vasopressin V2 receptor [2], 0.0009 µM; at Vasopressin V2 receptor [3] it was 0.004 µM; at Vasopressin V1a receptor [4] it was 0.6 µM.

Turning to `Cc1ccc(F)cc1C(=O)Nc1ccc(C(=O)N2C[C@H]3COCCN3Cc3ccccc32)c(Cl)c1`, the Ki at Vasopressin V1a receptor [1] is 0.1 µM; at Vasopressin V2 receptor [2], 0.0028 µM; at Vasopressin V2 receptor [3], 0.012 µM; at Vasopressin V1a receptor [4], 2 µM.

Take `O=C(Nc1ccc(C(=O)N2CC3COCCN3Cc3ccccc32)c(Cl)c1)c1ccccc1-c1ccccc1` (single isomer, unassigned): the Ki at Vasopressin V1a receptor [1] amounted to 0.64 µM; at Vasopressin V2 receptor [2] it was 0.015 µM; at Vasopressin V2 receptor [3], 0.17 µM; on Vasopressin V1a receptor [4] it was 14 µM.

As for `O=C(Nc1ccc(C(=O)N2CC3CSCCN3Cc3ccccc32)c(F)c1)c1ccccc1-c1ccccc1` (centres undefined), the Ki result is “Not Active” at Vasopressin V1a receptor [1] and 0.01 µM at Vasopressin V2 receptor [2].

`COc1ccc(C(=O)Nc2ccc(C(=O)N3C[C@H]4COCCN4Cc4ccccc43)c(Cl)c2)c(-c2ccccc2)c1`: the Ki entry was “Not Active” at Vasopressin V1a receptor [1], 0.0042 µM at Vasopressin V2 receptor [2], 0.005 µM on Vasopressin V2 receptor [3] and 1.3 µM at Vasopressin V1a receptor [4].

With `O=C(Nc1ccc(C(=O)N2C[C@H]3COCCN3Cc3ccccc32)c(Cl)c1)c1ccccc1-c1cccc(O)c1`, the Ki result on Vasopressin V1a receptor [1] was “Not Active”; at Vasopressin V2 receptor [2], 0.005 µM; at Vasopressin V2 receptor [3] it was 0.02 µM; at Vasopressin V1a receptor [4], 11 µM.

In the case of `O=C(Nc1ccc(C(=O)N2CC3CSCCN3Cc3ccccc32)c(O)c1)c1ccccc1-c1ccccc1` (centres undefined), the Ki on Vasopressin V1a receptor [1] is 0.11 µM; at Vasopressin V2 receptor [2] it was 0.0032 µM.

For `COc1cc(NC(=O)c2ccccc2-c2ccccc2)ccc1C(=O)N1CC2CSCCN2Cc2ccccc21` (centres undefined), the Ki result at Vasopressin V1a receptor [1] is “Not Active”; on Vasopressin V2 receptor [2], 0.015 µM.

Turning to `O=C(Nc1ccc(C(=O)N2C[C@H]3COCCN3Cc3ccccc32)cc1)c1ccccc1-c1ccccc1`, the Ki on Vasopressin V2 receptor [2] amounted to 0.0037 µM; on Vasopressin V2 receptor [3] it was 0.016 µM. The inhibition at Vasopressin V1a receptor [5] stood at 69%.

Regarding `Cc1ccc2c(c1)N(C(=O)c1ccc(NC(=O)c3ccccc3-c3ccccc3)cc1)CC1CSCCN1C2` (centres undefined), the Ki amounted to 0.018 µM at Vasopressin V1a receptor [1], 0.008 µM at Vasopressin V2 receptor [2], 0.023 µM on Vasopressin V2 receptor [3] and 14 µM on Vasopressin V1a receptor [4].

`O=C(Nc1ccc(C(=O)N2CC3CSCCN3Cc3ccccc32)c(Cl)c1)c1cc(F)ccc1-c1ccccc1` (centres undefined): the Ki result is “Not Active” at Vasopressin V1a receptor [1], 0.037 µM on Vasopressin V2 receptor [2], 0.07 µM at Vasopressin V2 receptor [3] and 14 µM on Vasopressin V1a receptor [4].

With `O=C(Nc1ccc(C(=O)N2CC3CSCCN3Cc3ccc(F)c(F)c32)cc1)c1ccccc1-c1ccccc1` (centres undefined), the Ki result at Vasopressin V1a receptor [1] is “Not Active”; at Vasopressin V2 receptor [2], 0.018 µM.

On to `Cc1ccc(F)cc1C(=O)Nc1ccc(C(=O)N2CC3CSCCN3Cc3ccccc32)c(Cl)c1` (centres undefined), for which the Ki result is “Not Active” on Vasopressin V1a receptor [1], 0.06 µM on Vasopressin V2 receptor [2], 0.3 µM on Vasopressin V2 receptor [3] and 14 µM at Vasopressin V1a receptor [4].

Turning to `O=C(Nc1ccc(C(=O)N2CC3CSCCN3Cc3ccccc32)c(Cl)c1)c1ccccc1-c1ccccc1` (centres undefined), the Ki is 0.49 µM at Vasopressin V1a receptor [1] and 0.011 µM on Vasopressin V2 receptor [2].

Consider `O=C(Nc1ccc(C(=O)N2C[C@H]3COCCN3Cc3ccccc32)c(Cl)c1)c1cc(F)ccc1-c1ccccc1`, for which the values for the Ki at Vasopressin V2 receptor [2], on Vasopressin V2 receptor [3] and at Vasopressin V1a receptor [4] were 0.011 µM, 0.012 µM and 6.4 µM, respectively. In addition, on Vasopressin V1a receptor [6], the inhibition was 62%.

For `O=C(Nc1ccc(C(=O)N2CC3CSCCN3Cc3ccccc32)cc1)c1ccccc1-c1ccccc1` (centres undefined), the Ki came to 0.049 µM at Vasopressin V1a receptor [1] and 8 µM on Vasopressin V1a receptor [4].

With `O=C(Nc1ccc(C(=O)N2CC3CSCCN3Cc3ccc(F)cc32)cc1)c1ccccc1-c1ccccc1` (centres undefined), the values for the Ki result at Vasopressin V1a receptor [1] and at Vasopressin V2 receptor [2] were “Not Active” and 0.009 µM, respectively.

For the compound `O=C(Nc1ccc(C(=O)N2C[C@H]3COCCN3Cc3ccccc32)c(Cl)c1)c1ccc(O)cc1-c1ccccc1`, the inhibition constant Ki at Vasopressin V1a receptor [1] came to 0.03 µM; on Vasopressin V1a receptor [4], 1.6 µM.

Consider `O=C(Nc1ccc(C(=O)N2C[C@H]3CSCCN3Cc3ccccc32)cc1)c1ccccc1-c1ccccc1`, for which the Ki was found to be 0.084 µM on Vasopressin V1a receptor [1] and 1.4 µM at Vasopressin V1a receptor [4].

On to `O=C(Nc1ccc(C(=O)N2C[C@H]3COCCN3Cc3ccccc32)c(Cl)c1)c1cc(O)ccc1-c1ccccc1`, for which the Ki entry is “Not Active” at Vasopressin V1a receptor [1], 0.013 µM at Vasopressin V2 receptor [2], 0.07 µM at Vasopressin V2 receptor [3] and 1.9 µM on Vasopressin V1a receptor [4].

Consider `O=C(Nc1ccc(C(=O)N2C[C@H]3CSCCN3Cc3ccccc32)c(Cl)c1)c1ccccc1-c1ccccc1`, for which the Ki at Vasopressin V1a receptor [1] came to 0.25 µM; on Vasopressin V2 receptor [2] it was 0.0037 µM; at Vasopressin V2 receptor [3], 0.017 µM; at Vasopressin V1a receptor [4], 14 µM.

In the case of `O=C(Nc1ccc(C(=O)N2C[C@H]3COCCN3Cc3ccccc32)c(Cl)c1)c1ccc(F)cc1-c1ccccc1`, the Ki entry is “Not Active” at Vasopressin V1a receptor [1], 0.0019 µM at Vasopressin V2 receptor [2], 0.002 µM at Vasopressin V2 receptor [3] and 0.7 µM at Vasopressin V1a receptor [4].

With `Cc1ccc(F)cc1C(=O)Nc1ccc(C(=O)N2Cc3cccn3Cc3ccccc32)c(Cl)c1` [LIXIVAPTAN], the Ki on Vasopressin V1a receptor [1] came to 0.044 µM; at Vasopressin V2 receptor [2] it was 0.0023 µM; at Vasopressin V2 receptor [3] it was 0.023 µM; on Vasopressin V1a receptor [4], 6 µM.

For `COc1ccc(-c2ccccc2C(=O)Nc2ccc(C(=O)N3C[C@H]4COCCN4Cc4ccccc43)c(Cl)c2)cc1`, the Ki result is “Not Active” at Vasopressin V1a receptor [1], 0.0028 µM at Vasopressin V2 receptor [2], 0.003 µM on Vasopressin V2 receptor [3] and 1.9 µM at Vasopressin V1a receptor [4].

Turning to `COc1ccc(-c2ccccc2)c(C(=O)Nc2ccc(C(=O)N3C[C@H]4COCCN4Cc4ccccc43)c(Cl)c2)c1`, the Ki result at Vasopressin V1a receptor [1] was “Not Active”; on Vasopressin V2 receptor [2] it was 0.017 µM.

On to `O=C(Nc1ccc(C(=O)N2CC3CSCCN3Cc3ccccc32)c(Cl)c1)c1ccc(F)cc1-c1ccccc1` (centres undefined), for which the Ki amounted to 0.41 µM on Vasopressin V1a receptor [1] and 0.0037 µM at Vasopressin V2 receptor [2].

As to `COc1cccc(-c2ccccc2C(=O)Nc2ccc(C(=O)N3C[C@H]4COCCN4Cc4ccccc43)c(Cl)c2)c1`, the inhibition constant (Ki) entry is “Not Active” at Vasopressin V1a receptor [1], 0.0037 µM at Vasopressin V2 receptor [2], 0.002 µM on Vasopressin V2 receptor [3] and 3.4 µM at Vasopressin V1a receptor [4].

For `O=C(Nc1ccc(C(=O)N2CC3CSCCN3Cc3cccc(Cl)c32)cc1)c1ccccc1-c1ccccc1` (centres undefined), the inhibition constant Ki result was “Not Active” on Vasopressin V1a receptor [1] and 0.01 µM at Vasopressin V2 receptor [2].

As to `Cc1cc(NC(=O)c2ccccc2-c2ccccc2)ccc1C(=O)N1CC2CSCCN2Cc2ccccc21` (centres undefined), the Ki result at Vasopressin V1a receptor [1] is “Not Active”; on Vasopressin V2 receptor [2], 0.01 µM.

For the compound `O=C(Nc1ccc(C(=O)N2C[C@H]3COCCN3Cc3ccccc32)c(Cl)c1)c1ccccc1-c1ccc(O)cc1`, the Ki result at Vasopressin V1a receptor [1] is “Not Active”; on Vasopressin V2 receptor [2], 0.0042 µM; at Vasopressin V2 receptor [3] it was 0.011 µM; at Vasopressin V1a receptor [4], 4.2 µM.

`O=C(Nc1ccc(C(=O)N2C[C@@H]3CSCCN3Cc3ccccc32)cc1)c1ccccc1-c1ccccc1`: the Ki on Vasopressin V1a receptor [1] came to 0.29 µM; at Vasopressin V1a receptor [4], 1.3 µM.
